Assay outcomes (PubChem)
In the library only some 1.9% were active in any assay of this set; here they are far more common.
SKN-1 inh – inhibitors of C. elegans SKN-1. C. elegans VP596 Pgst-4::GFP/RFP ratio, acrylamide-induced, 24 h. inhibition, % at 21.8 µM. hit rate 0.49% among 360,000;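 active = interference check ratio from 0.5 to 1.5 plus GFP to RFP signal ratio inhibition reaching or exceeding a fixed threshold, cut at about 30% in these data, passing the limit was not always enough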
NR2E3 ag-1 – NR2E3 (human) agonism; Q9Y5X4; GST-NR2E3/biotin-RetCOR TR-FRET, 1536-well; inhibition of corepressor binding, % at 4.78 µM; hit rate 0.12% among 320,000;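 active = percent inhibition above the cutoff of mean plus 3 SD of all tested compounds, set per screening campaign, cut at about 20% in these data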;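 note: 0% = DMSO wells and 100% = biotin wells as full block of FRET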
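Material: NR2E3–RetCOR corepressor complex / Amount: 1.35 nM GST-NR2E3 / Medium: Tris pH 7.5 / Compound: single nominal compound dose of 4.8 µM / Incubation: 5 h at 4 °C / Technique: TR-FRET, Eu(K)-anti-GST donor, streptavidin-D2 acceptor, ex 340, em 617/671 nm / Read-out basis: percent loss of FRET ratio relative to control wells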
PG9 Ab binder – small molecules binding HIV-1 gp120 antibody PG9 | TR-FRET gp120-PG9 antibody binding | hit rate 0.43% among 360,000 | inhibition, % at 6.7 µM | AID 624416; in the data active = inhibition above about 8.5%
NR2E3 ag-2 – agonists of human NR2E3 nuclear receptor; Q9Y5X4; CHO-S Gal4-NCOR/VP16-NR2E3 two-hybrid, luciferase; inhibition of corepressor binding, % at 3.98 µM; hit rate 0.35% among 360,000; AID 602229;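 active = inhibition above the mean of all tested compounds plus 3 SD, cut at about 70% in these data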;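 note: 0% = DMSO with NR2E3 transfected cells and 100% = cells lacking NR2E3 construct; higher means lower luciferase signal from less NR2E3 corepressor binding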
NR1D1 modulator – modulates human Rev-erb alpha binding to DNA; activity, % at 10 µM; P20393; hit rate 0.79% among 370,000; Rev-erbα–FITC-DNA binding, fluorescence polarization, 90 min;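 active = activity above about 14%, limit read from the data; passing the limit was not always enough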;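 note: 0% = DMSO wells with 35 nM protein and 100% = DMSO wells with 750 nM protein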
MT1-MMP act inh – inhibitors of human MT1-MMP activation. hit rate 0.061% among 360,000. HT1080 RFP-PRO-GFP cells, GFP/RFP ratio fluorescence, overnight; percent of plate control window, DMSO zero. P50281. GFP/RFP ratio change, % at 20 µM;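 active = GFP/RFP ratio change of at least 30% with cell ATP level not reduced by more than half and red fluorescence within 50% of control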
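system = RFP-PRO-GFP reporter HT1080 cells | dosing = 20 µM single dose, 1% DMSO | timing = overnight cell settling, then overnight compound exposure, 37 °C, 5% CO2 | read-out basis = GFP/RFP fluorescence ratio | controls = DMSO and RFP-L50D-GFP cell wells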
PG9 bind confirm – confirmation of small molecules binding HIV-1 gp120 antibody PG9; shares compounds with PG9 Ab binder; TR-FRET PG9 antibody binding, biochemical; inhibition, % at 6.7 µM; hit rate 90% among 1,500; AID 651571; in the data active = inhibition above about 9%
PGV04 counter – counter-screen for PG9 binders: binding control antibody PGV04; hit rate 95% among 1,500; TR-FRET PGV04 antibody-gp120 binding, biochemical; shares compounds with PG9 Ab binder; inhibition, % at 6.7 µM; AID 651604; in the data active = inhibition above about 9.5%
PG9 binder DR – small molecules binding HIV-1 gp120 antibody PG9; shares compounds with PG9 Ab binder; IC50, µM; 95 tested, under 10 active; TR-FRET PG9 antibody-gp120 binding inhibition; in the data active = IC50 below about 10 µM
PGV04 binding DR – PGV04 binding, dose response counter-screen; hit rate 20% among 95; AID 651937; TR-FRET binding to control antibody PGV04; shares compounds with PG9 Ab binder; IC50, µM
PG126 DR counter – binds control antibody PG126 in PG9 counter-screen. shares compounds with PG9 Ab binder. TR-FRET binding to antibody PG126, counterscreen. IC50, µM. hit rate 20% among 95. AID 651939
* marks the source's active call; other numbers are inactive results; nt = not tested or not shown. Cut-off read from the data, not from the text of the source, unless noted: active = IC50 below about 9 µM; inactive = the rest.

SMILES	SKN-1 inh	NR2E3 ag-1	PG9 Ab binder	NR2E3 ag-2	NR1D1 modulator	MT1-MMP act inh	PG9 bind confirm	PGV04 counter	others
CC(C)c1nc2sc3c(=O)[nH]cnc3c2c2c1CCC2	8	5	9.6*	7	6	0	20*	26*
COc1ccccc1-c1nc(SCC(=O)NCc2ccco2)c2c(=O)n(C)c(=O)n(C)c2n1	15	4	28*	-15	2	-10	26*	30*
O=c1[nH]c(SCc2nc3ccccc3n2Cc2ccccc2)nc2ccccc12	1	0	13*	-4	3	5	24*	30*
CSc1nc(-c2cccs2)c(C#N)c(=O)[nH]1	7	17	49*	-19	-9	10	55*	68*
O=C(Nc1cc(F)cc(F)c1)c1sc(Cl)nc1-c1ccccc1	6	-3	9.6*	-3	19	-6	14*	42*
COc1cc(CN(C2CCCCC2C)S(=O)(=O)c2ccc(S(=O)(=O)NC3CC3)cc2)cc(OC)c1OC (stereo unspecified)	5	0	11*	-2	-2	-8	7	6	PG9 binder DR=>67;PGV04 binding DR=>67;PG126 DR counter=>67
COC(=O)c1sc(NC(=O)CSc2nc3cccnc3n2C)nc1C	8	-4	22*	-11	3	2	33*	45*
Cn1ccc2c(N3c4ccccc4CCc4ccccc43)cc3c(c21)C1CCC3O1 (stereo unspecified)	15	nt	19*	-18	-8	6	5	7
CCc1cc2c(SCC(=O)NC(=O)c3cccn3C)ncnc2s1	3	6	21*	-16	4	0	18*	34*
COc1ccc(CN(CCN2CCOCC2)C(=O)c2cccc(F)c2F)cc1OC	nt	nt	nt	nt	5	nt	nt	nt
CCOC(=O)C1=CC[C@@H](c2ccccc2)C(C#N)(C#N)[C@H]1/C=C/c1ccccc1	nt	nt	1	nt	1	nt	nt	nt
CCC(c1nnnn1-c1ccc2c(c1)OCCO2)N1CCN(c2ncccc2C(F)(F)F)CC1 (stereo unspecified)	16	nt	0	12	-9	-3	nt	nt
O=C(N[C@H](C(=O)N1CCC[C@H]1C(=O)NCc1ccccc1)c1ccccc1)c1ccc(Cl)cc1Cl	nt	nt	0	nt	-9	nt	nt	nt
CN(Cc1ccco1)C(=O)[C@@H](Cc1ccccc1)NC(=O)[C@H]1O[C@@H](n2ccc(=O)[nH]c2=O)[C@H](O)[C@@H]1O	nt	nt	1	nt	4	nt	nt	nt
Cc1ccc(/C=C2\SC(=S)N(CC(=O)Nc3cccnc3)C2=O)cc1	1	-3	-3	-9	-3	7	nt	nt
CN1CCN(CCCNC(=O)c2ccc(Cn3c(=S)[nH]c4ccc(Br)cc4c3=O)cc2)CC1	11	-3	0	-35	-10	3	nt	nt
COC(=O)[C@]12C[C@H](CC(=O)N3CCC(c4ccccc4)CC3)C(=O)N(CCc3ccc(OC)c(OC)c3)C1=C[C@H](C(C)(C)C)O[C@@H]2C	nt	nt	-3	nt	11	nt	nt	nt
